Experimental data collected from several papers.
Protocols differ between the studies behind these lines.
Effect on: binding
CDK4 with cyclin D1: Cyclin-dependent kinase 4, with cyclin D1 (CDK4, Homo sapiens, UniProt P11802)
CDK4: Cyclin-dependent kinase 4 (CDK4, Homo sapiens, UniProt P11802)
CDK4 with cyclin D3: Cyclin-dependent kinase 4, with cyclin D3 (CDK4, Homo sapiens, UniProt P11802)

With `Cc1ccc(NC(=O)c2ccnc(C(F)(F)F)c2)cc1-c1cc(OCCO)nc(N2CCOCC2)c1` the remaining binding was 97% (CDK4 with cyclin D1; 1 µM).
For `C1=C/COCc2cc(ccc2OCCN2CCCC2)Nc2nccc(n2)-c2cccc(c2)COC/1`, the remaining binding was 99% (CDK4; 0.1 µM).
For `Cc1cc(S(=O)(=O)N[C@H]2CC[C@H](CN3CCN(c4ccc(C5CCC(=O)NC5=O)cc4F)CC3)CC2)ccc1Nc1ncc(C(F)(F)F)c(N2CCC[C@](C)(O)C2)n1` (stereo partly drawn), the remaining binding was 52% (CDK4 with cyclin D3; competition with immobilised ligand; 1 µM).
For `CCCCC(=O)Nc1ccc(-c2ccc3ncn(CCC)c(=O)c3c2)cn1`, the remaining binding was 95% (CDK4 with cyclin D3; competition with immobilised ligand; 0.5 µM).
`CN1CCN(C(=O)c2ccc(NC(=O)Nc3ccc(N(C)c4ccnc(Nc5ccc(CS(C)(=O)=O)cc5)n4)cc3)cc2)CC1` has a remaining binding of 77% (CDK4 with cyclin D1; 1 µM).
With `C[C@]1(O)CCCN(c2nc(Nc3ccc(S(=O)(=O)N[C@H]4CC[C@H](CN5CCN(c6ccc(C7CCC(=O)NC7=O)cc6F)CC5)CC4)cc3F)ncc2C(F)(F)F)C1` (stereo partly drawn) the remaining binding was 97% (CDK4; competition with immobilised ligand; 1 µM).
For `COc1ccc2oc(-c3ccc4nc(N)oc4c3)c/c(=N\c3ccccc3NC(=O)CCN)c2c1`, the remaining binding was 93% (CDK4 with cyclin D3; 1 µM).
For `CNS(=O)(=O)c1ccc(Nc2ncc(C(F)(F)F)c(N3CCC[C@](C)(O)C3)n2)c(C)c1`, the remaining binding was 33% (CDK4 with cyclin D3; competition with immobilised ligand; 1 µM).
With `COc1ccc2[nH]c3c4[nH]c5ccc(OC)cc5c4c4c(c3c2c1)C(=O)NC4=O` the remaining binding was 100% (CDK4; 1 µM).
